Rows were chosen to be rich in hits. Some 1.2% of all compounds tested hit in one or more screens of this group.
CRFR2-BP antag – antagonists of CRF-BP/CRF-R2 complex, primary screen, cell-based, HEK293, calcium dye fluorescence, uHTS; CRF-induced calcium fluorescence; inhibition, % at 11.8 µM; 350,000 tested, 0.59% active; AID 588475, 2011;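 active means inhibition of the ligand-induced calcium signal above about 50% at the single tested concentration, limit read from the data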
DDE Tn6 FP inh – inhibitors of Tn6 peptide binding to fibrin DD(E), primary screen, biochemical, fluorescence polarization, human fibrin, Tn6 probe; Fibrinogen beta chain (Homo sapiens), P02675; Fibrin DD(E) TRITC-Tn6 fluorescence polarization displacement; inhibition, % at 8.3 µM; 370,000 tested, 0.21% active; AID 720509, 2013;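 active means inhibition above a per-campaign cutoff: mean of compounds within control limits plus 3 SD, cut at about 15% in these data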;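 further: 0% = median of all compound wells on the plate and 100% = blocking peptide control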
Target sequence (P02675 whole entry, looked up): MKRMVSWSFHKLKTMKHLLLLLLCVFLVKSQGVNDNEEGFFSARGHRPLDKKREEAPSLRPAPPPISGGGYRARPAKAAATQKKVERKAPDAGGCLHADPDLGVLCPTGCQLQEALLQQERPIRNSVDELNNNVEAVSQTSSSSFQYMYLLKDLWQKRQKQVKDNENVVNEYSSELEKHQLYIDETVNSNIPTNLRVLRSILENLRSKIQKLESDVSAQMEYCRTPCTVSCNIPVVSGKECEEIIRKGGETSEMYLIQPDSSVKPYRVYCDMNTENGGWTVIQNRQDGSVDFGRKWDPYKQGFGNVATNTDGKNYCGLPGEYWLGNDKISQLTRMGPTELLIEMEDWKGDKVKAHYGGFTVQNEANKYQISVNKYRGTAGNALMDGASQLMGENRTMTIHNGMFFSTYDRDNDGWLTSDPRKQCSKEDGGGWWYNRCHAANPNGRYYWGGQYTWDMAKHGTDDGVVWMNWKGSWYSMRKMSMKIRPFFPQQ
DDE Tn7 FP inh – inhibitors of Tn7 peptide binding to fibrin DD(E), primary screen, biochemical, fluorescence polarization, human fibrin, Tn7 probe; FP displacement of FITC-Tn7 peptide from fibrin DD(E); 0% = median of compound wells per plate; inhibition, % at 8.3 µM; 370,000 tested, 0.13% active;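 active means inhibition above the mean of compounds falling within the control limits plus 3 SD of them, cut at about 14% in these data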;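 further: 0% = plate median of compound wells and 100% = 10 µM Aha-Tn7 peptide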
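Assay system: Human clot-derived fibrin DD(E) complex | Buffer or medium: Tris/NaCl/CaCl2 buffer, pH 7.8 | Repeats: One replicate per compound | Benchmarks: Aha-Tn7 high control | Measure: % inhibition scaled between sample-field median and high-control FP | Schedule: 10 min plus 3 h, room temperature | Signal: Fluorescence polarization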
CRFBP-R2 agonist – agonists of CRF-BP/CRF-R2 complex, primary screen, cell-based, HEK293, calcium dye fluorescence, uHTS. AID 588473, 2011. activation, % at 13.2 µM. 350,000 tested, 0.46% active. calcium dye fluorescence (FLIPR); percent of saturating CRF peptide response. CRF-binding protein / CRF receptor 2 complex (human);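 active means activation of at least 50%, plus an integration ratio under a set limit after plate pattern correction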;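 further: plate controls were neutral control wells without compound for no effect and CRF at EC100 for full effect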
DDE Tn6 FP ctr – counter-screen for inhibitors of Tn6 peptide binding to fibrin DD(E); shares compounds with DDE Tn6 FP inh; TRITC-Tn6 fluorescence polarization displacement; 0% = median of compound wells, not DMSO; AID 720621; 680 tested, 2% active; inhibition, % at 8.3 µM;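 active means inhibition above the mean of test compounds lying between the control limits plus 3 SD of those, cut at about 14% in these data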;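 further: 0% = median of compound wells and 100% = wells with Aha-Tn7 blocking peptide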
DDE Tn6 confirm – inhibitors of Tn6 peptide binding to fibrin DD(E), confirmation, biochemical, fluorescence polarization, human fibrin, Tn6 probe | shares compounds with DDE Tn6 FP inh | FP displacement of TRITC-Tn6 peptide from DD(E); 0% = per-plate median of test wells | inhibition, % at 8.3 µM | 680 tested, 10% active | AID 720631, 2013;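 active means inhibition above the mean of compounds lying within the control limits plus 3 SD, cut at about 16% in these data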;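 further: 100% = high control wells holding a competing inhibitor peptide at 10 µM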
Numbers without * were called inactive; . = no result given; + = active, no number.

SMILES	CRFR2-BP antag	DDE Tn6 FP inh	DDE Tn7 FP inh	CRFBP-R2 agonist	DDE Tn6 FP ctr	DDE Tn6 confirm
O=C1NC(=S)N/C1=C\c1ccccc1OCc1ccc(C(=O)O)cc1	-6	0	3	1	.	.
OCCC1CN(Cc2nc(-c3ccccc3)cs2)CCN1C1CCCC1 (stereo not drawn)	-2	-4	-1	1	.	.
CC(NC(=O)Nc1ccc(O)cc1)(C(F)(F)F)C(F)(F)F	-7	29*	-1	1	-6	-7
CC(=O)Nc1nc2cc3c(cc2s1)OCO3	7	16*	5	1	4	4
CC(C)C[C@H]1COc2cccc(F)c2S(=O)(=O)N1Cc1cn(Cc2ccc(C(F)(F)F)cc2)nn1	.	9	2	.	.	.
COc1ccc(-n2c(COc3ccccc3)nnc2SCc2nc3ccccc3[nH]2)cc1	.	18*	5	.	-2	-9
N#CC(C#N)=C1C=C2C=C(N3CCCCCC3)CCC2CC1 (stereo not drawn)	-170	18*	-7	216*	53*	10
CCCCNC(=O)C1CCN(S(=O)(=O)c2ccc3c(c2)CC(C)N3C(=O)C2CC2)CC1 (stereo not drawn)	22	103*	-5	-6	1	2
O=C(Cn1c(=O)[nH]c2ccsc2c1=O)N1CCN(c2ccc(F)cc2)CC1	-30	16*	1	0	2	-3
CCOc1ccc(S(=O)(=O)NCCC(=O)NCCOc2ccccc2OC)cc1	3	22*	0	-4	1	2
Cc1cc(O)ccc1N=Cc1c(C(F)(F)F)[nH][nH]c1=O	-13	77*	4	0	-5	0
CCOC(=O)c1cc2c(=Cc3ccc(N(C)C)cc3)c3ccccc3n2[n+]1C	-32	22*	-2	-3	6	-15
Cn1c(=O)n(C)c2cc(N3CCCC3)c(NC(=O)c3cccc(F)c3)cc21	-6	15*	6	0	6	1
Nc1ccc(O)c2c1C(=O)c1ccccc1C2=O	1	130*	2	4	8	102*
Cc1ccc(-c2csc3nc4cc(C(=O)NC5CCC(O)CC5)ccc4c(=O)n23)cc1 (stereo not drawn)	-3	17*	-2	-1	-7	-14
CCOc1ccc(-n2c(SCC(=O)NCc3ccco3)nc3ccccc3c2=O)cc1	-8	5	-3	1	.	.
COc1ccc2c(C(=O)NCCCCO)c(-c3ccc(S(C)(=O)=O)cc3)sc2c1	1	3	5	0	.	.
COc1ccc(-c2cc(C(=O)NN)[nH]n2)cc1OC	-14	-5	5	1	.	.
COc1ccc(NC(=O)C(=O)N/N=C/c2cccnc2)c(OC)c1	0	16*	8	0	2	-3
Cc1cc2c(cc1S(=O)(=O)N1CCN(c3cccc(C)c3C)CC1)OCCN2C	29	131*	-1	2	8	67*
C[C@H](CO)N1C[C@H](C)[C@@H](CN(C)S(=O)(=O)c2cccs2)Oc2ccc(NC(=O)Nc3ccc(C(F)(F)F)cc3)cc2C1=O	1	51*	10	1	2	1
Cc1onc(-c2ccccc2Cl)c1C(=O)NCc1ccc2c(c1)cc(C)n2C	10	22*	-2	5	3	1
Cc1ccc(S(=O)(=O)NCc2ccc3c(c2)cc(C)n3C)cc1	10	71*	-7	2	4	-1
CCCCN1C(=O)C(C(=O)OCc2ccccc2)CC2=C1CCCC2=O (stereo not drawn)	5	21*	-20	0	-2	-5
CCOC(=O)C1=CCN(S(=O)(=O)c2ccccc2Br)C1c1cccc(Cl)c1 (stereo not drawn)	.	5	1	.	.	.
O=C(c1ccc(C#Cc2ccccc2)cc1)N1CCC(O)CC1	.	2	-3	.	.	.
CC(C)CCC(=O)N1CCOC1=O	7	2	-2	-1	.	.
